Data reported in ChEMBL document CHEMBL1127524, “Nitrobenzyl phosphorodiamidates as potential hypoxia-selective alkylating agents” (1994).

Assays:
[1] = tested on: HT-29; assay: Cytotoxicity of compound was evaluated against HT-29 cells under hypoxic conditions.; format: functional, Homo sapiens
Method in brief: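 HT-29 cells at 1-2 × 10^7 cells/mL deoxygenated 10 min at 37 °C in gas-tight syringe, injected into medium degassed 3 h with 97% N2/3% CO2; 4 h exposure under continuous N2/CO2 gassing, run alongside aerobic arm with same drug stock; 1% DMSO controls; 14-day colony formation (>50 cells); survival vs untreated; duplicates; IC90 from log-linear survival curve.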

[2] = tested on: HT-29; assay: Cytotoxicity of compound was evaluated against HT-29 cells under aerobic conditions.; format: functional, Homo sapiens
Method in brief: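 Human colon carcinoma HT-29 cells (α-MEM, 10% FBS), exponential growth, suspended at 1-2 × 10^5 cells/mL in glass vials; 4 h drug exposure gassed with 97% air/3% CO2; drug from DMSO, controls 1% DMSO; washed, plated, 14-day clonogenic colonies (>50 cells) counted; survival vs untreated; duplicates; IC90 from log-linear portion of survival curve.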

Compound | LC90 [1] [µM] | LC90 [2] [µM]
CC(OP(=O)(N(CCCl)CCCl)N(CCCl)CCCl)c1ccc([N+](=O)[O-])cc1 (stereo not given) | 22 | >2000
O=[N+]([O-])c1ccc(COP(=O)(N(CCCl)CCCl)N(CCCl)CCCl)cc1 | 55 | 109
CN(C)CCCOC(=O)CC(OP(=O)(N(CCCl)CCCl)N(CCCl)CCCl)c1ccc([N+](=O)[O-])cc1 (stereo not given) | 50 | 95
CCOC(=O)CC(OP(=O)(N(CCCl)CCCl)N(CCCl)CCCl)c1ccc([N+](=O)[O-])cc1 (stereo not given) | 13 | 106
CN(C)CCOC(=O)CC(OP(=O)(N(CCCl)CCCl)N(CCCl)CCCl)c1ccc([N+](=O)[O-])cc1 (stereo not given) | 34 | 55
